Assay results taken from article PMC7429283 (ACS combinatorial science, 2020).

Legend:
dopamine receptors = details: cited from earlier work
NTMT1 [1] = molecular target: T1, NTMT1 (Homo sapiens, UniProt Q9BV86); test: MTase-Glo luminescence assay, 1536-well; format: biochemical; details: IC50, Epigenetic Library qHTS, 1 nM to 57 μM
T1 sequence (Q9BV86 1-222): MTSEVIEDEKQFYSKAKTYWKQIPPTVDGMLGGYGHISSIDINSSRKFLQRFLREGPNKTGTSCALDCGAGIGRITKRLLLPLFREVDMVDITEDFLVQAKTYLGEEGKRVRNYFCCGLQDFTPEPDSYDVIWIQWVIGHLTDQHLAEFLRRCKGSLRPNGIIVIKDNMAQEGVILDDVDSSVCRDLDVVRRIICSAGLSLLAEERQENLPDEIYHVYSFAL
Procedure, shortened: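 His-tagged NTMT1 was expressed with IPTG induction at 15 °C overnight and purified on Ni-NTA. It was used at 125 nM final with 100 μM SAM in 4 μL wells. Optimized SAHH-ThioGlo3 conditions served as the starting point, with kit reagents at recommended concentrations. SAH was converted to ADP and read by luminescence. Data were normalized plate-wise to DMSO and Ac-RCC1-10 controls, then fitted to concentration-response curves.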

NTMT1 [2] = molecular target: T1, NTMT1; test: SAHH-coupled ThioGlo3 fluorescence assay, 1536-well; format: biochemical; details: IC50, Epigenetic Library qHTS, 1 nM to 57 μM
Procedure, shortened: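 Final mix of His-NTMT1 125 nM, SAHH 10 μM, SAM 100 μM and ThioGlo3 15 μM in 25 mM Tris pH 7.5, 10 mM KCl, 0.01% Triton X-100. Test compounds were pin-transferred in qHTS dilution series, then SPKRIA peptide was added to 1 μM final (4 μL). Incubation was 30 min, read at Ex 340/Em 450. Fluorescence change from the initial read was normalized plate-wise to DMSO and Ac-RCC1-10 controls.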

NTMT1 [3] = molecular target: T1, NTMT1; test: MALDI-MS methylation inhibition assay; format: biochemical; details: data not shown
[4] = molecular target: cyclin-dependent kinase 1 (CDK1)/cyclin B; details: cited from earlier work
NTMT1 [5] = details: cited from earlier work

Compound	inhibition in MS testing (NTMT1 [3])	Km (NTMT1 [5]) [µM]	further results
N[C@@H]1CCc2cc(O)c(O)cc2C1 [6,7-ADTN]	–	–	IC50 (dopamine receptors): 0.0017 µM
[N-]=[N+]=Nc1nc2c(N)ncnc2n1[C@@H]1O[C@H](CO)[C@@H](O)[C@H]1O [8-Azidoadenosine]	no inhibition	–	IC50 (NTMT1 [1]): 17.1 to 24.3 µM; IC50 (NTMT1 [2]): 17.1 to 24.3 µM
CCn1cnc2c(Nc3cccc(Cl)c3)nc(N[C@@H]3CCCC[C@@H]3N)nc21 [CGP 74514A]	–	–	IC50 [4]: 0.031 µM
COc1cc2nc(N3CCCC3)nc(NC3CC3)c2cc1OC [NCGC00249822]	no inhibition	–	–
APKRQSPLPP	–	2	–
GPKRIA	–	0.5	–
